Assay outcomes deposited in PubChem by SRMLSC.
HUVEC inhibit: human endothelial cell proliferation inhibition | HUVEC proliferation, CellTiter-Glo luminescence, 72 h; active compounds read low | viability, % at 10 µM (by protocol) | 86,000 compounds, 1.1% hits | AID 648;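 active = viability at or below 30%; inactive = viability above 30%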;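 note: 100% = median luminescence of DMSO-only cell control wells on each plate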
H69AR growth 86K: growth inhibitors of human H69AR lung tumor cells; H69AR lung tumor viability, ATP luminescence, 72 h; active compounds read low; viability, % at 10 µM; 85,000 compounds, 6% hits; AID 598;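 active = viability at or below 40%; inactive = viability above 40%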;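 note: multidrug resistant small cell line overexpressing MRP-1 efflux transporter; 100% = mean luminescence of untreated control wells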
bCat KO growth: beta-catenin-lacking colon tumor cell growth suppression; HCT116 beta-catenin knockout viability, CellTiter-Glo, 60 h; active compounds read low; viability, % at 10 µM; 140,000 compounds, 1.5% hits;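 active = viability at or under a set limit, the compound median less 4 SD, cut at about 6% in these data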;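 note: 0% = Hyamine 1622 control at 20 µM and 100% = untreated cell control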
PTEN del growth: suppresses growth of cells with PTEN deletion | HCT116 PTEN-null viability, CellTiter-Glo, 60 h; active compounds read low | viability, % at 10 µM | 140,000 compounds, 1.2% hits;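 active = viability at or below a set limit, 4 SD under the median of all tested compounds, cut at about 3.7% in these data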;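 note: PTEN knockout HCT116 line with beta catenin targeted HCT116 as companion control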
Fibroblast inh: blocks proliferation of human lung fibroblasts; AID 719; 85,000 compounds, 1.1% hits; viability, % at 10 µM; LL 47 human lung fibroblast viability, ATP luminescence; active compounds read low;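 active = viability at or below 50% in the single dose screen; inactive = viability above 50%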;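 note: compound exposure lasted 72 h before the ATP readout; 100% = median luminescence of untreated cell-only wells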
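Test system: LL 47 human lung fibroblasts / Quantity: 1,150 cells in each well / Medium: IMEM growth medium with 15% fetal bovine serum / Incubation: 72 h compound exposure at 37 °C after overnight plating / Detection: CellTiter-Glo luminescence measuring cellular ATP / Read-out: % viability versus median cells-only luminescence / Benchmarks: cell-only wells, no compound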
The depositor's hits bear a star. This excerpt belongs to a sample that is enriched for hits.

For CC1=NC(=O)C(N=Nc2cccc3ccccc23)N1c1ccccc1 (centres undefined) the results were HUVEC inhibit 94, H69AR growth 86K 85 and Fibroblast inh 96.
Screening CC[n+]1c(P(=O)([O-])c2ccccc2)[nH]c2ccccc21 returned HUVEC inhibit 103, H69AR growth 86K 101, bCat KO growth 91, PTEN del growth 80 and Fibroblast inh 98.
`O=C(c1ccco1)N1CCN(C(c2ccccc2Cl)c2nnnn2Cc2cccs2)CC1` (centres undefined) gave HUVEC inhibit 80, H69AR growth 86K 33*, bCat KO growth 59, PTEN del growth 55 and Fibroblast inh 73.
`CCCC1(CCC)NC(=O)N(CC(=O)Nc2ccccc2OC)C1=O` gave HUVEC inhibit 96, H69AR growth 86K 123, bCat KO growth 102, PTEN del growth 98 and Fibroblast inh 15*.
CCc1nnc(NC(=O)c2c(C)nn(-c3ccccc3)c2Cl)s1 was read as HUVEC inhibit 103, H69AR growth 86K 96, bCat KO growth 101 and Fibroblast inh 113.
For Cc1cc(C)nc(/N=c2/ssnc2Cl)c1 the results were HUVEC inhibit 113, H69AR growth 86K 20*, bCat KO growth 41, PTEN del growth 12 and Fibroblast inh 105.
Screening O=C(CN(c1cccc(C(F)(F)F)c1)S(=O)(=O)c1ccc(Cl)c([N+](=O)[O-])c1)NCc1ccccc1 returned bCat KO growth 40 and PTEN del growth 47.
CC(c1ccccc1)N(NC(=O)C(O)(c1ccccc1)c1ccccc1)C(=O)c1ccccc1 (centres undefined) was read as bCat KO growth 36 and PTEN del growth 1.7*.
`COc1ccc(NS(=O)(=O)c2ccc3c(c2)oc(=O)n3C)c(OC)c1` gave HUVEC inhibit 97, H69AR growth 86K 94, bCat KO growth 89, PTEN del growth 93 and Fibroblast inh 93.
NNc1nc(-c2ccccc2)cc(-c2ccccc2O)n1 was read as bCat KO growth 33 and PTEN del growth 38.
For CC(=O)Oc1cc2c(cc1Cl)C1(CC(c3ccccc3Cl)O2)CC(C)(C)NC(=S)N1 (centres undefined) the results were HUVEC inhibit 79, H69AR growth 86K 32*, bCat KO growth 2.0*, PTEN del growth 2.0* and Fibroblast inh 92.
`CCN(CC)c1nc(N)c2c(N)nc3c(c2c1C#N)CC(c1ccccc1)O3` (centres undefined) gave HUVEC inhibit 72, H69AR growth 86K 59, bCat KO growth 78, PTEN del growth 62 and Fibroblast inh 86.
Screening Cc1ccc2c(c1)c1c3n2CCN(C(=O)CN2CCN(C)CC2)C3CCC1 (centres undefined) returned HUVEC inhibit 23*, H69AR growth 86K 92, bCat KO growth 1.0*, PTEN del growth 0.8* and Fibroblast inh 63.
For CCOc1cc(/C=N/Nc2nc(-c3cccc(S(=O)(=O)N4CCCC4)c3)cs2)ccc1O the results were bCat KO growth 78 and PTEN del growth 69.
`O=[N+]([O-])c1ccc(-n2nnnc2-c2ccccc2)c([N+](=O)[O-])c1` gave bCat KO growth 0.6* and PTEN del growth 0.6*.
For Cc1ccc(Cl)cc1N1CCN(CC(O)COCc2ccco2)CC1 (centres undefined) the results were bCat KO growth 71 and PTEN del growth 68.
`CC1(C)Cc2c(c(N3CCOCC3)nc3snc(NC(=O)c4ccccc4)c23)CO1` gave HUVEC inhibit 110, H69AR growth 86K 37*, bCat KO growth 99, PTEN del growth 102 and Fibroblast inh 94.
Cc1ccccc1CS(=O)(=O)c1snnc1C was read as bCat KO growth 96 and PTEN del growth 91.
For CCS(=O)(=O)CCSc1nc2ccccc2o1 the results were HUVEC inhibit 112, H69AR growth 86K 89, bCat KO growth 96, PTEN del growth 87 and Fibroblast inh 111.
For Cc1ccc2[nH]c(=O)c(CN(CCO)C(=O)N(C)C)cc2c1 the results were HUVEC inhibit 103, H69AR growth 86K 95 and Fibroblast inh 98.
Screening Cc1ccc(C)c(CSc2nnc(CCN)o2)c1 returned HUVEC inhibit 55, H69AR growth 86K 31*, bCat KO growth 76, PTEN del growth 87 and Fibroblast inh 71.
`CC(=O)Oc1c(C)cc(Cl)cc1C(=O)Nc1ccc([N+](=O)[O-])cc1Cl` gave bCat KO growth 1.1* and PTEN del growth 1.8*.
For CCOC(=O)C1CCN(C(=S)Nc2cc(OC)c(OC)cc2C(=O)OC)CC1 the results were HUVEC inhibit 103, H69AR growth 86K 48, bCat KO growth 92, PTEN del growth 84 and Fibroblast inh 101.
For COc1cc2c(cc1NC(=O)c1cccnc1)oc1ccccc12 the results were HUVEC inhibit 64, H69AR growth 86K 35*, bCat KO growth 88, PTEN del growth 85 and Fibroblast inh 84.
CC(=O)Nc1ccc(-c2nnc(SCC(=O)NCc3ccco3)n2C)cc1 was read as HUVEC inhibit 91, H69AR growth 86K 78, bCat KO growth 89, PTEN del growth 97 and Fibroblast inh 98.
Cc1nn(Cc2ccc([N+](=O)[O-])cc2)c(=O)n1-c1c(F)cccc1F was read as bCat KO growth 91 and PTEN del growth 106.
For CCn1cc(Cl)c(C(=O)N2N=C3/C(=C/c4cccs4)CCCC3C2c2cccs2)n1 (centres undefined) the results were HUVEC inhibit 75, H69AR growth 86K 38*, bCat KO growth 54, PTEN del growth 51 and Fibroblast inh 92.
COC(=O)c1ccc2c(=O)n(CC3CCCO3)c(SCC(=O)Nc3ccccc3Cl)nc2c1 (centres undefined) was read as HUVEC inhibit 47, H69AR growth 86K 8.2*, bCat KO growth 2.5*, PTEN del growth 2.2* and Fibroblast inh 80.
For CC(C)OC(=O)c1nn2c(C(F)(F)F)cc(-c3ccco3)nc2c1Cl the results were HUVEC inhibit 91, H69AR growth 86K 83, bCat KO growth 91, PTEN del growth 94 and Fibroblast inh 93.
For O=C(CSc1ncnc2c1nnn2-c1ccc(F)cc1)NCC1CCCO1 (centres undefined) the results were HUVEC inhibit 90, H69AR growth 86K 49, bCat KO growth 5.8*, PTEN del growth 28 and Fibroblast inh 98.
Screening Cc1c(Cl)cccc1NC(=S)/C(=C(\[O-])c1ccc(Cl)s1)[n+]1ccccc1 returned bCat KO growth 84 and PTEN del growth 91.
Screening N#Cc1c(NC(=O)CSc2ncn[nH]2)sc2c1CCCCC2 returned HUVEC inhibit 79, H69AR growth 86K 28*, bCat KO growth 84, PTEN del growth 85 and Fibroblast inh 79.
For COC(=O)Nc1nc2ccc(C(=O)c3ccccc3)cc2[nH]1 the results were HUVEC inhibit 37, H69AR growth 86K 33* and Fibroblast inh 50.
